From ChEMBL document CHEMBL1136006, “New PET imaging agent for the serotonin transporter: [(18)F]ACF (2-[(2-amino-4-chloro-5-fluorophenyl)thio]-N,N-dimethyl-benzenmethanamine)” (J Med Chem, 2002)
Calls of active or inactive are those of the source. The rule behind the calls is not given here.

What was measured:
[1] = molecular target: T1, Sodium-dependent serotonin transporter (Rattus norvegicus, UniProt P31652); experiment: In vitro binding affinity in LLC-PK1 cells by SERT binding assay by using [125I]IDAM as a radioligand; type: cell-based
T1 sequence (P31652 whole entry): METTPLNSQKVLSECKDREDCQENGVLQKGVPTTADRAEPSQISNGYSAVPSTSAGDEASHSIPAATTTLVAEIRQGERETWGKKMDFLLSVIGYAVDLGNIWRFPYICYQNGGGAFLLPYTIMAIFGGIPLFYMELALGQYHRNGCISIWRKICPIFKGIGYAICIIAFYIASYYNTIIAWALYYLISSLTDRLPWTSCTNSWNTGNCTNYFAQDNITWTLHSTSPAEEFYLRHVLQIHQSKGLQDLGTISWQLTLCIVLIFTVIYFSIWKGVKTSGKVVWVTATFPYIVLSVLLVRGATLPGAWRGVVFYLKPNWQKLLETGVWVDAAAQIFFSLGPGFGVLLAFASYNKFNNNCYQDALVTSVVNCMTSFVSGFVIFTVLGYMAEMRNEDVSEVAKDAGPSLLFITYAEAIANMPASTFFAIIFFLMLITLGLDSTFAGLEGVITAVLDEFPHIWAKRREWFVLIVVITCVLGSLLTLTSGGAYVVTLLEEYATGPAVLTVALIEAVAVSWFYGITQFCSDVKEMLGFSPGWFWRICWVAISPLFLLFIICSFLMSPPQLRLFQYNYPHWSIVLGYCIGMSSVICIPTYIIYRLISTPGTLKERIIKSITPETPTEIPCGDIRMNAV
Procedure, shortened: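 LLC-PK1 membrane homogenates overexpressing SERT. Incubated with 0.4 nM [125I]IDAM and 8–10 competitor concentrations (10^-10 to 10^-5 M) in 50 mM Tris-HCl pH 7.4, 120 mM NaCl, 0.1% BSA for 1 h at room temperature. Nonspecific binding defined with 1 μM IDAM. Filter-bound activity gamma-counted, nonlinear regression. Mean ± SEM, three determinations in duplicate.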

[2] = molecular target: T2, Sodium-dependent noradrenaline transporter (Homo sapiens, UniProt P23975); experiment: Selectivity for norepinephrine transporter
T2 sequence (P23975 whole entry, looked up): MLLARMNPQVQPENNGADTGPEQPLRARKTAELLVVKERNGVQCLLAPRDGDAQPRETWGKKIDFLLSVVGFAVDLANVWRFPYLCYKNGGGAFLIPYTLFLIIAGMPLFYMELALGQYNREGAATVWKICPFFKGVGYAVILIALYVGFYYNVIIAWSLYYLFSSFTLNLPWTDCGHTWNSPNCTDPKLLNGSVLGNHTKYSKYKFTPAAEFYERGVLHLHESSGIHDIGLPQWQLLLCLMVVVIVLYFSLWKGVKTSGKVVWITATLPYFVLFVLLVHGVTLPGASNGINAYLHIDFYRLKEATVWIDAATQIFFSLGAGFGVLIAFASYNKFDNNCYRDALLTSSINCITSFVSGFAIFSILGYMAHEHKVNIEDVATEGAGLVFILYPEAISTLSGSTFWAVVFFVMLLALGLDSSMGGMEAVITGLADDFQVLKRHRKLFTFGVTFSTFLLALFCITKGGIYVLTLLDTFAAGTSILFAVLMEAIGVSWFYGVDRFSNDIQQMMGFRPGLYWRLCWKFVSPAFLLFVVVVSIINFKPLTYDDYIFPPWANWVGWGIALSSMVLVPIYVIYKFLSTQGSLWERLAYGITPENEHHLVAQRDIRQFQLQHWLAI

[3] = molecular target: Sodium-dependent dopamine transporter (Rattus norvegicus) (UniProt P23977); experiment: Selectivity for Dopamine transporter; No inhibition
Sodium-dependent dopamine transporter (Rattus norvegicus), sequence (P23977 whole entry): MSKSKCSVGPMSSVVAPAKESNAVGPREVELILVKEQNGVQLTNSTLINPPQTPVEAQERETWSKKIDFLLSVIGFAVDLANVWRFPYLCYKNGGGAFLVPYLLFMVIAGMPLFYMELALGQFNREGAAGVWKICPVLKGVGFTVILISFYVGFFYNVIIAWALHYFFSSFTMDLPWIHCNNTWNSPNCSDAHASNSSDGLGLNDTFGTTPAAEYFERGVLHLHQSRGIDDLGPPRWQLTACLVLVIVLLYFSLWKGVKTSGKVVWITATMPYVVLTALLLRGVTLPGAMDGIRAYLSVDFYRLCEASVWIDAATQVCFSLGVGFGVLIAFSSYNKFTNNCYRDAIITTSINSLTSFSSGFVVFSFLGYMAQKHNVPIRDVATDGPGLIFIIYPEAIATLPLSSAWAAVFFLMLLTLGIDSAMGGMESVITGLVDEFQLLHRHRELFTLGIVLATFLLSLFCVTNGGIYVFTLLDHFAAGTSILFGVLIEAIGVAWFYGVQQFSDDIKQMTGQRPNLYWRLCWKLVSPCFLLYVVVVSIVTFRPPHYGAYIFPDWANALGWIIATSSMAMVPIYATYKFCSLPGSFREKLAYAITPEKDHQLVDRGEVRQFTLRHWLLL

[4] = molecular target: T1, Sodium-dependent serotonin transporter; experiment: Inhibition of 5-HT reuptake (SERT) in rat brain synaptosomes.; type: subcellular
[5] = molecular target: T2, Sodium-dependent noradrenaline transporter; experiment: In vitro binding affinity in LLC-PK1 cells by Norepinephrine transporter binding assay by using [125I]-IPT as a radioligand; type: cell-based
Procedure, shortened: (§1)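 LLC-PK1 cell membrane homogenates overexpressing DAT or NET. Incubated with 0.4 nM [125I]IPT and 8–10 competitor concentrations (10^-10 to 10^-5 M) in 50 mM Tris-HCl pH 7.4, 120 mM NaCl, 0.1% BSA for 1 h at room temperature. Nonspecific binding defined with 10 μM CFT. Filtered, gamma-counted, nonlinear regression. Mean ± SEM of three determinations in duplicate.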

[6] = molecular target: Sodium-dependent dopamine transporter (Rattus norvegicus, UniProt P23977); experiment: In vitro binding affinity in LLC-PK1 cells by Dopamine transporter binding assay by using [125I]IPT as a radioligand; type: cell-based; procedure, shortened: as §1
Sodium-dependent dopamine transporter, sequence (P23977 whole entry): as above

| SMILES | Ki [1] [µM] | Ki [5] [µM] | Ki [6] [µM] | further results |
| --- | --- | --- | --- | --- |
| CN(C)Cc1ccccc1Sc1ccc(CF)cc1N | 0.0011 | – | – | – |
| CN(C)Cc1ccccc1Sc1ccc(Cl)cc1CO | – | – | – | Ki [2]: 0.055 µM; NI [3]: inactive; Ki [4]: 0.0021 µM |
| Cc1ccc(Sc2ccccc2CN(C)C)c(N)c1 | 0.0011 | – | – | – |
| CN(C)Cc1ccccc1Sc1cc(F)c(Cl)cc1[N+](=O)[O-] | 0.00416 | 2.81 | 31.9 | – |
| CN(C)Cc1ccccc1Sc1ccc(I)cc1N | – | 0.699 | 0.699 | – |
| COc1ccc(Sc2ccccc2CN(C)C)c(N)c1 | 0.0011 | – | – | – |
| CN(C)C(=O)c1ccccc1Sc1cc(N)c(Cl)cc1[N+](=O)[O-] | 0.00239 | 15 | 3.05 | – |
